# Screening results as filed in PubChem.
# Only some compounds are listed: those with a hit (about 3.1% of all), similar ones and a draw of the others.
# DENV2 CPE – inhibitors of DENV2 cytopathic effect, primary screen, cell-based, plate reader, single concentration. CPE inhibition, % at 9.99 µM. AID 651640, 2012. DENV2-infected cells, cytopathic effect rescue. 1.7% of 350,000 active; in the data active = CPE inhibition above about 20%, passing the limit was not always enough; inconclusive = no clear call, values can overlap the other calls; tested in BHK-21 cells
# E-sel inducer – E-selectin induction in HUVECs, primary screen, imaging, HUVEC, immunofluorescence imaging, single point | normalized: neutral wells 0, TNF-alpha wells 100 | activation, % at 7.58 µM | 0.37% of 260,000 active;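 active = mean E-selectin-positive cell signal at least 10% of the positive control, reached in at least 60% of replicates, without over 20% cell loss; inconclusive = no rule given, readout overlaps actives, possibly toxicity-flagged; inactive = the rest, including those meeting only one limit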
#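 Read-out basis: % PE-positive cells; Test system: HUVEC primary endothelial cells; Technique: immunofluorescence imaging; Dosing: single-point compound dose.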
# Ecoli rRNA inh – reduced GFP signal of wild-type E. coli, primary screen, bacterial rRNA inhibitor project, GFP/RFP fluorescence, OD600, single point. E. coli WT GFP vs humanized-ribosome RFP mutants, 24 h; active compounds read low; DMSO median 0, no signal -100. GFP signal change (wild-type ribosome), % (no concentration beside the values). 1.6% of 350,000 active. AID 720706, 2013;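 active = significant combined selectivity score with lowered wild-type GFP, culture density cut under 30%, mutant RFP and density less affected; inactive = any of these conditions unmet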
# Cneo AK release – Cryptococcus neoformans cell lysis inducers, primary screen, AK release luminescence, single concentration; C. neoformans lysis, adenylate kinase release luminescence, 4 h; normalised: neutral wells 0, clomiphene wells 100; lysis activity, % at 15 µM; 0.2% of 360,000 active;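 active = mean lysis activity across replicates of at least 80%, whatever share of replicates individually reach that level; inactive = mean lysis activity below 80%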
#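 Assay system: Cryptococcus neoformans yeast cells / Dosing: single-point compound dose / Timing: 4 h at 37 °C static, read 1 h later / Measured by: luminescence of released adenylate kinase using an AK detection reagent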
# miR-122 sensor – miR-122 Renilla sensor signal increase in Huh7, primary screen, miR-122 inhibitor project, cell-based, single point, plate reader | Huh7 miR-122 Renilla luciferase sensor, 48 h; neutral wells = 0, positive control = 100 | activation (reporter increase), % at 12.5 µM | 0.3% of 340,000 active;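 active = mean replicate activation score at least 90 and every replicate individually at or above 90; inconclusive = only one of the two criteria met; inactive = neither criterion met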;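 note: higher luciferase means less miR-122 activity so hits act as miR-122 inhibitors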
# Numbers stand for hits; . = inactive; ? = inconclusive; / = no result given.
SMILES,DENV2 CPE,E-sel inducer,Ecoli rRNA inh,Cneo AK release,miR-122 sensor
OC(c1ccc(Cl)c(Cl)c1)c1ncc(-c2ccccc2F)[nH]1 (stereo not drawn),.,.,.,.,104
CCN(CC)S(=O)(=O)c1cc(NS(=O)(=O)c2cccc(Cl)c2)ccc1C,.,/,.,.,254
Cc1noc(C)c1NC(=O)N(C)C[C@H]1Oc2c(cccc2N(C)C)C(=O)N([C@@H](C)CO)C[C@H]1C,.,.,.,.,.
COc1ccc2c3c([nH]c2c1)[C@H](CO)N(C(=O)c1ccc(F)cc1)CC31CN(Cc2cccnc2)C1,45,.,.,/,/
CCCCCCN1CCN(C2CN(Cc3ccc(F)cc3)S(=O)(=O)C2)CC1 (stereo not drawn),30.8,.,.,.,.
COC(=O)c1c(C)[nH]c(C(=O)C(C)OC(=O)C2CC(=O)N(c3ccc(C)cc3)C2)c1C (stereo not drawn),.,/,-23,.,/
CCCCCOc1ccc(C(=O)NCCC(=O)NCCCC(=O)OCC)cc1,.,/,-25.1,/,/
C[C@@H]1CN([C@@H](C)CO)C(=O)c2cc(N(C)C)ccc2O[C@@H](C)CCCCO[C@@H]1CN(C)C(=O)Nc1ccc2c(c1)OCO2,/,.,.,/,.
Cc1noc(C)c1NC(=O)N(C)C[C@@H]1Oc2c(NC(=O)CCCCCC(=O)Nc3ccccc3N)cccc2C(=O)N([C@@H](C)CO)C[C@H]1C,.,.,.,/,/
C[C@@H]1CN([C@@H](C)CO)S(=O)(=O)c2ccc(C#C[C@@H](C)O)cc2O[C@H]1CN(C)CC1CCCC1,21.0,.,.,.,.
CC=Cc1ccc2n(c1=O)C[C@@H]1[C@@H](CO)[C@H](C(=O)N(C)C)[C@H]2N1CC1CCCC1 (mixture of isomers),.,.,.,/,/
COc1cc(C2NC(=O)NC(C)=C2C(=O)OC2CCCC(C)C2)cc(Br)c1O (stereo not drawn),46,.,.,.,.
CC(C)NC(=O)N(C)C[C@@H]1Oc2ccc(NC(=O)CCC(F)(F)F)cc2CC(=O)N([C@@H](C)CO)C[C@H]1C,?,113,.,.,.
CC(=O)Nc1ccc(Nc2nnc(-c3ccc(C)c(S(N)(=O)=O)c3)c3ccccc23)cc1,.,.,.,.,/
C[C@H](NC(=O)C[C@@H]1CC[C@@H]2[C@H](COC[C@@H](O)CN2C(=O)Nc2cccc(F)c2)O1)c1ccccc1,.,.,.,89.7,.
C[C@H](CO)N1C[C@H](C)[C@@H](CN(C)C(=O)Nc2cccc3ccccc23)Oc2ccc(N(C)C)cc2C1=O,34,.,.,.,.
COc1ccc(/C=N/NC(=O)COc2ccccc2-c2ccccc2)cc1,/,/,.,.,129
CN1c2ccc(Br)cc2[C@H]2[C@H](CCN2S(=O)(=O)c2ccccc2)[C@H]1CO,.,.,.,.,.
O=C(O)c1ccc(N=NN2CCCCCC2)cc1,112,.,.,/,/
CC(C)Sc1nc2c(cnn2-c2ccccc2)c(=O)[nH]1,.,.,.,.,.
C[C@@H]1CN([C@@H](C)CO)C(=O)c2c(c3ccccc3n2C)-c2ccccc2CO[C@@H]1CN(C)S(=O)(=O)c1ccc(Cl)cc1,.,.,.,100,/
CCC(=O)Nc1ccc2c(c1)C(=O)N(C)C[C@H](OC)[C@@H](C)CN(Cc1ccccn1)[C@@H](C)CO2,.,.,.,.,.
CCCC#Cc1cnc2c(c1)C(=O)N([C@H](C)CO)C[C@H](C)[C@H](CN(C)C(=O)CN1CCOCC1)O2,/,.,.,/,.
Cc1cc2oc(=O)cc(CN3CCC(C)CC3)c2cc1C,.,.,.,.,.
CCOC(=O)c1c(C)[nH]c(C(=O)C(C)OC(=O)c2cnc(C)cn2)c1C (stereo not drawn),.,/,-26,.,.
CCOC(=O)Nc1ccc(C(=O)Oc2ccccc2)c(O)c1,.,/,-32.1,.,.
COc1ccc(CC(=O)O/N=C(\N)c2ccccc2)cc1OC,.,.,-22,.,.
C[C@@H]1CN([C@H](C)CO)S(=O)(=O)c2ccc(-c3ccccc3)cc2O[C@H]1CN(C)C(=O)C1CCCCC1,.,.,.,105,?
